Data on 16 compounds can be found in ChEMBL document CHEMBL1124504, “Azido glycols: potent, low molecular weight renin inhibitors containing an unusual post scissile site residue” (J Med Chem, 1989).

pIC50: −log10 of the molar value. ≈ marks a conversion by molar mass, not a printed value.

For series [1], the species on record is Rattus norvegicus. Put plainly: In vitro intestinal permeability in rats. The class given is ADME. Put shortly:
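Rat jejunum removed after cervical dislocation, washed with balanced electrolyte solution at 4 °C. Central 30 cm mounted for recirculating luminal perfusion (30 mL) at 37 °C under 95% O2-5% CO2. Inhibitor added mucosally at 100 μM with 3H-PEG-900 baseline marker. Mucosal and serosal samples taken every 15 min for 150 min. Inhibitor measured by HPLC-UV and PEG by scintillation. P = J/ΔC from steady-state (45-120 min) regression, cm/h; mean ± SE, n = 2.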

Series [2] can be described thus: Solubility in pH 6.5 buffer. The format is physicochemical. Put shortly: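 About 10 mg shaken in 1 mL 0.01 M phosphate buffer, pH 6.5, for 24 h at 37 °C. Suspension filtered through glass wool, diluted in mobile phase, and quantified by HPLC with detection at 214 nm; reported as mg/mL.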
For series [3], the target named is T1, Renin (Homo sapiens, UniProt P00797).
T1 sequence (P00797 whole entry): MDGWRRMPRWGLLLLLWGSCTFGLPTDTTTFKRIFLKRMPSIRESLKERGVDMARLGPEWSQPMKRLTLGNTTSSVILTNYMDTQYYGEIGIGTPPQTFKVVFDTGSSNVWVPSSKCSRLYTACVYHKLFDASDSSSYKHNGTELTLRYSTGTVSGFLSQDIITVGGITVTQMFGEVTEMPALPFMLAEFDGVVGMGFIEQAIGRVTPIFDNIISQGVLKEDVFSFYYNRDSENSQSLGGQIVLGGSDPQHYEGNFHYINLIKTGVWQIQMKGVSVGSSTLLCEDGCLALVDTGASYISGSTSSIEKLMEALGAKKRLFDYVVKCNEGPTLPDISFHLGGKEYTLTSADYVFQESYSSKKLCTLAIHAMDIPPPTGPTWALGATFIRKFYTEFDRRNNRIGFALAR
Put plainly: Inhibitory activity against human plasma renin at pH 7.4. The class given is cell-free.

In series [4] the target is T1, Renin. Put plainly: Inhibitory activity against purified human renal renin at pH 6.0.
For series [5], the target named is T1, Renin. In words: Inhibitory activity against purified human renal renin at pH 6.0.
The subject of series [6] is Rattus norvegicus. Put plainly: Plasma levels in the portal blood vessel of rat after 10 min of administration of 10 mg/kg intraduodenally. Set-up: dose 10 mg/kg. The format is functional, organism-based. The method in brief: (§1)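 Male Sprague-Dawley rats, fasted overnight, ≥150 g, under inactin (80 mg/kg ip), pylorus ligated. Carotid and portal vein catheterized. 10 mg/kg injected into the duodenum; paired blood drawn at 10 min. Plasma acetonitrile-precipitated, serially diluted, dried.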

Series [7] has as its system Rattus norvegicus. Put plainly: Plasma levels in the systemic blood vessel of rat after 10 min of administration of 10 mg/kg intraduodenally. Set-up: dose 10 mg/kg. The format is functional, organism-based. The method in brief: as §1

Take `COc1ccc(C[C@H](NC(=O)C(C)C)C(=O)N[C@@H](Cc2cnc[nH]2)C(=O)N[C@H](CC2CCCCC2)[C@H](O)[C@H](O)CN=[N+]=[N-])cc1`: the Permeability in the series filed under Rattus norvegicus [1] is 0.79 cm (10e3*hr)-1. The same compound came in with a solubility in series [2] of 29 µg/mL (≈ 46.3 µM). Also, the pIC50 against Renin [3] is 8.00; against Renin [4], 8.70.
As to `CC(C)(C)OC(=O)N[C@@H](Cc1ccccc1)C(=O)N[C@@H](Cc1c[nH]cn1)C(=O)N[C@H](CC1CCCCC1)[C@H](O)[C@@H](O)CN=[N+]=[N-]`, the pIC50 on Renin [5] is 7.59.
The same measure, in the same setting: the result for `CC(C)(C)OC(=O)N[C@@H](Cc1ccccc1)C(=O)N[C@@H](Cc1c[nH]cn1)C(=O)N[C@H](CC1CCCCC1)[C@H](O)CCN=[N+]=[N-]` reads 7.70.
For the compound `COc1ccc(C[C@H](NC(=O)C(C)C)C(=O)N[C@@H](Cc2c[nH]cn2)C(=O)N[C@H](CC2CCCCC2)[C@H](O)[C@H](O)CN=[N+]=[N-])cc1`, the figures for the Plasma level in the series with Rattus norvegicus [6] and in the series with Rattus norvegicus [7] were 53 ng/mL and 12 ng/mL, respectively.
`COc1ccc(C[C@H](NC(=O)N2CCOCC2)C(=O)N[C@@H](Cc2c[nH]cn2)C(=O)N[C@H](CC2CCCCC2)[C@H](O)[C@H](O)CN=[N+]=[N-])cc1`: the Permeability in the series filed under Rattus norvegicus [1] is 4.25 cm (10e3*hr)-1. In series [2], this compound registered a solubility of 1000 µg/mL (≈ 1490 µM). Besides, the Plasma level with Rattus norvegicus [6] came out at 230 ng/mL; in the series with Rattus norvegicus [7] it was 15 ng/mL. The pIC50 is 7.70 against Renin [3] and 8.40 against Renin [4].
At Renin [5], `CC(C)(C)OC(=O)N[C@@H](Cc1ccccc1)C(=O)N[C@@H](Cc1cnc[nH]1)C(=O)N[C@H](CC1CCCCC1)[C@H](O)CN=[N+]=[N-]` gave a pIC50 of 8.12.
`[N-]=[N+]=NC[C@@H](O)[C@@H](O)[C@@H](CC1CCCCC1)NC(=O)[C@H](Cc1cnc[nH]1)NC(=O)[C@H](Cc1ccccc1)NC(=O)N1CCOCC1` showed a solubility in series [2] of 2600 µg/mL (≈ 4060 µM). In addition, the pIC50 against Renin [3] was 8.62; against Renin [4], 9.17.
In series [2], `[N-]=[N+]=NC[C@@H](O)[C@@H](O)[C@@H](CC1CCCCC1)NC(=O)[C@H](Cc1c[nH]cn1)NC(=O)[C@H](Cc1ccccc1)NC(=O)C1CCOCC1` registered a solubility of 23 µg/mL (≈ 36 µM). Moreover, the pIC50 at Renin [3] is 8.12; against Renin [4], 9.15.
On to `Cn1c(=O)c2[nH]cnc2n(C)c1=O.O` [THEOPHYLLINE], for which the Permeability in the series listed under Rattus norvegicus [1] was 22.35 cm (10e3*hr)-1.
Compound `C=C(CN=[N+]=[N-])[C@@H](O)[C@@H](CC1CCCCC1)NC(=O)[C@H](Cc1c[nH]cn1)NC(=O)[C@H](Cc1ccccc1)NC(=O)OC(C)(C)C` had a pIC50 against Renin [5] of 7.26.
Still for that read-out and setting: under `CC(C)(C)OC(=O)N[C@@H](Cc1ccccc1)C(=O)N[C@@H](Cc1cnc[nH]1)C(=O)N[C@H](CC1CCCCC1)[C@H](O)C(O)(CO)CN=[N+]=[N-]` (stereo partly drawn) stands 8.32; under `CC(C)(C)OC(=O)N[C@@H](Cc1ccccc1)C(=O)N[C@@H](Cc1cnc[nH]1)C(=O)N[C@H](CC1CCCCC1)[C@H](O)[C@@H](CO)CN=[N+]=[N-]`, 6.43; under `CC(C)(C)OC(=O)N[C@@H](Cc1ccccc1)C(=O)N[C@@H](Cc1c[nH]cn1)C(=O)N[C@H](CC1CCCCC1)[C@H](O)C(=O)CN=[N+]=[N-]`, 8.27.
Consider `CC(C)(C)OC(=O)N[C@@H](Cc1ccccc1)C(=O)N[C@@H](Cc1c[nH]cn1)C(=O)N[C@H](CC1CCCCC1)[C@H](O)[C@H](O)CN=[N+]=[N-]`, for which the pIC50 is 8.05 at Renin [3], 9.40 on Renin [5] and 9.40 at Renin [4].
The compound `CC(C)(C)OC(=O)N[C@@H](Cc1ccccc1)C(=O)N[C@@H](Cc1c[nH]cn1)C(=O)N[C@H](CC1CCCCC1)[C@H](O)[C@H](CO)CN=[N+]=[N-]` gave a pIC50 on Renin [5] of 8.00.
Turning to `CC(C)C(=O)N[C@@H](Cc1ccccc1)C(=O)N[C@@H](Cc1c[nH]cn1)C(=O)N[C@H](CC1CCCCC1)[C@H](O)[C@H](O)CN=[N+]=[N-]`, the concentration in solution in series [2] (solubility) came to 13 µg/mL (≈ 21.8 µM). For the same compound, the values for the pIC50 against Renin [3] and at Renin [4] were 8.48 and 9.26, respectively.
